Among the data in ChEMBL document CHEMBL1240413, “Synthesis and evaluation of vinyl sulfones as caspase-3 inhibitors. A structure-activity study” (Eur J Med Chem, 2010) are IC50 values, retold here.

The structures appear in SMILES notation. A value given as a limit tells only on which side of the number the result lay.

One experiment addresses T1, Caspase-3 (Homo sapiens, UniProt P42574).
T1 sequence (P42574 whole entry): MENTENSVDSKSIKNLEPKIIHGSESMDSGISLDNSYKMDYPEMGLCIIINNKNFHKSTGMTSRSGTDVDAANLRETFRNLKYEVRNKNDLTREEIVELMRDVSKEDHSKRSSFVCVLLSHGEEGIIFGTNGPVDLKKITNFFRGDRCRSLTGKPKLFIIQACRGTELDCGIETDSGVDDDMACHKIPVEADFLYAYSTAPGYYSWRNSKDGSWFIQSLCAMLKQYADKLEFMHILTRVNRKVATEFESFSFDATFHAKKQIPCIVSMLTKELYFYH
As to the kind of experiment: Inhibition of human recombinant caspase 3 assessed as fluorescent 7-amido-4-methylcoumarin release.
For the compound `CC(C)[C@H](NC(=O)OCc1ccccc1)C(=O)N[C@H](/C=C/S(C)(=O)=O)CC(=O)O`, the IC50 came to 133 µM. Turning to `CS(=O)(=O)/C=C/[C@H](CC(=O)O)NC(=O)OCc1ccccc1`, the IC50 came to 435 µM. For `C[C@H](NC(=O)OCc1ccccc1)C(=O)N[C@H](/C=C/S(=O)(=O)c1ccccc1)CC(=O)O`, the IC50 was determined as 343 µM.

For the compound `CC(C)[C@H](NC(=O)OCc1ccccc1)C(=O)N[C@H](/C=C/S(=O)(=O)c1ccccc1)CC(=O)O`, the IC50 came out at 388 µM. Turning to `C[C@H](NC(=O)OCc1ccccc1)C(=O)N[C@H](/C=C/S(C)(=O)=O)CC(=O)O`, the IC50 amounted to 656 µM. With `O=C(O)C[C@@H](/C=C/S(=O)(=O)c1ccccc1)NC(=O)OCc1ccccc1`, the IC50 stood at 453 µM.

Another experiment concerns the target T2, Caspase-7 (Homo sapiens, UniProt P55210).
T2 sequence (P55210 whole entry): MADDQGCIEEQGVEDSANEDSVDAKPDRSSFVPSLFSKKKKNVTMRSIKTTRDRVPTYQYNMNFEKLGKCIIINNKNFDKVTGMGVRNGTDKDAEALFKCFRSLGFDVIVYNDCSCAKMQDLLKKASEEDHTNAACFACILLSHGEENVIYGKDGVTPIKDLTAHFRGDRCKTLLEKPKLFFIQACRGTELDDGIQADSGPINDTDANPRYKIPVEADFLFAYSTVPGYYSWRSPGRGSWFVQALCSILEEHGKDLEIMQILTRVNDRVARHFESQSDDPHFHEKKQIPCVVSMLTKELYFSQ
Description: Inhibition of human recombinant caspase 7 assessed as fluorescent 7-amido-4-methylcoumarin release. The essentials: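 Recombinant human caspase-7, 1 U per well final, was mixed with inhibitor at various concentrations in 20 mM HEPES, 2 mM EDTA, 0.1% CHAPS, 5 mM DTT, pH 7.4. The reaction was started by adding Ac-DEVD-AMC substrate, with a stock of 2 mM in DMSO. AMC release was followed continuously at 37 °C (ex 360, em 460 nm), and IC50 was determined.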
Consider `CC(=O)N[C@@H](CC(=O)O)C(=O)N[C@@H](CCC(=O)O)C(=O)N[C@H](C(=O)N[C@H](C=O)CC(=O)O)C(C)C`, for which the IC50 amounted to 0.0591 µM. On the same count and under the same terms, in the case of `CC(C)[C@H](NC(=O)OCc1ccccc1)C(=O)N[C@H](/C=C/S(C)(=O)=O)CC(=O)O` it was over 200 µM; in that of `O=C(O)C[C@@H](/C=C/S(=O)(=O)c1ccccc1)NC(=O)OCC1c2ccccc2-c2ccccc21`, over 200 µM. For `CC(C)[C@H](NC(=O)OCC1c2ccccc2-c2ccccc21)C(=O)N[C@H](/C=C/S(C)(=O)=O)CC(=O)O`, the IC50 was over 200 µM. Same read-out and setting: in the case of `CC(C)[C@H](NC(=O)OCC1c2ccccc2-c2ccccc21)C(=O)N[C@H](/C=C/S(=O)(=O)c1ccccc1)CC(=O)O` it was over 200 µM; in that of `CC[C@H](C)[C@H](NC(=O)OCc1ccccc1)C(=O)N[C@H](/C=C/S(=O)(=O)c1ccccc1)CC(=O)O`, over 200 µM.

Take `CS(=O)(=O)/C=C/[C@H](CC(=O)O)NC(=O)OCC1c2ccccc2-c2ccccc21`: the IC50 was over 200 µM. Turning to `CC[C@H](C)[C@H](NC(=O)OCc1ccccc1)C(=O)N[C@H](/C=C/S(C)(=O)=O)CC(=O)O`, the half-inhibitory concentration (IC50) was over 200 µM.

What is called IC50 is the point on the concentration scale where inhibition reaches its midpoint.
